L major viab = inhibitors of Leishmania major promastigote growth. Leishmania major promastigotes, resazurin fluorescence viability. inhibition, % at 10 µM. actives 9% (n = 200,000); in the data active = inhibition above about 50%;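 also: promastigotes grown with compound for 44 hours at 28 °C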
Hsp70 activator = transcriptional activators of Hsp70; HeLa Hsp70 promoter luciferase reporter, luminescence; scaled: vehicle 0, proteasome-inhibitor control 100%; activation, % at 10 µM; actives 0.04% (n = 200,000); AID 1203;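 active = activation above the mean across all tested compounds plus 3 SD, cutoff set per campaign, cut at about 5.5% in these data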
HSF-1 act = increases HSF-1 driven luciferase reporter signal; AID 504408; NIH3T3-HGL HSF-1 luciferase reporter, MG132, 8 h; 100% = twice DMSO control signal; actives 1.7% (n = 300,000); activation, % at 9 µM;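 active = mean replicate activation of at least 50% with a set share of replicates each reaching 50%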
HSF1 inh = HSF1 inhibition; NIH3T3-HGL HSE-luciferase, MG132-induced, luminescence 8 h; stronger effect = lower value; activity change, negative = inhibition, % at 7.5 µM (by protocol); actives 0.77% (n = 300,000); AID 2098;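 active = more than half of replicate wells show activity change below -50%, luminescence cut by over half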;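 also: luciferase reports HSF-1 transcriptional activity via heat shock element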
T cruzi repl = blocks replication of Trypanosoma cruzi; T. cruzi beta-gal in NIH3T3, luminescence, 90 h; inhibition, % (no concentration beside the values); actives 1.4% (n = 300,000); AID 1885;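 active = mean inhibition across valid replicates above about 55%, limit read from the data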;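 also: signal also drops with host cell toxicity which is not excluded here; higher percent means less beta-gal luminescence so fewer parasites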
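Material: NIH/3T3 host cells with β-galactosidase reporter T. cruzi; Input: 5,000 host fibroblasts per well; Medium: DMEM, 2% fetal bovine serum; Compound: 50 nL DMSO compound solution per well; Schedule: 3 h host attachment, then at least 90 h co-culture; Detection: luminescent β-galactosidase signal after 60 min lysis.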
Of the large screens only hits and unclear results are named; the others gave an inactive call. The entries come from a sample that favours hits as a whole.

Cc1cc(C)cc(NC(=S)NCCN(C2CCCCC2)C2CCCC2)c1	L major viab 62.5
CC12COC3(C(=O)Nc4ccc5ccccc5c4)CC1CCC32C (centres undefined)	HSF-1 act 62
CCOc1ccccc1CNC(=O)CCn1ccc2cc(S(=O)(=O)N3CCCCC3)ccc21	HSF1 inh -73 (no result: L major viab, Hsp70 activator)
CNC(=S)N(CCc1c(C)[nH]c2ccc(C)cc12)Cc1cc(OC)c(OC)c(OC)c1	HSF1 inh -66
N=c1c(-c2nc3ccccc3[nH]2)cc(C(=O)c2cccs2)nn1-c1ccccc1	L major viab 99.9, T cruzi repl 72.3
O=C(NCc1cccc(CNC(=O)C(=O)NCc2ccco2)c1)C(=O)NCc1ccco1	none
COc1ccc2c(c1)-c1c(ssc1=S)C(C)(C)N2	none
Cc1ccc(C(=O)C2CCN(CC(=O)N3CCN(c4ccc(F)cc4)CC3)CC2)cc1	L major viab 89
CCCN1CCC(NC(=S)Nc2cccc(Cl)c2Cl)CC1	L major viab 82
O=C(/C=C/c1cccc([N+](=O)[O-])c1)c1ccc([N+](=O)[O-])o1	HSF-1 act 54.0, T cruzi repl 56.5 (no result: L major viab, Hsp70 activator)
CCCc1cc(=O)oc2cc(C)c(CN3CCCC3)c(O)c12	HSF-1 act 63
CC(C)NC(=O)NC(=O)COC(=O)c1cc[n+]([O-])cc1	none
O=C(O)/C=C/C(=O)Nc1nc(-c2ccc3ccccc3c2)cs1	none (no result: L major viab, Hsp70 activator)
O=C(N/N=C/c1cc(Br)cs1)c1c[nH]c2ccccc12	none (no result: L major viab, Hsp70 activator)
Cc1onc(-c2c(F)cccc2Cl)c1C(=O)c1ccccc1	HSF1 inh -60.9 (no result: L major viab, Hsp70 activator)
Cc1ccc[n+](CC2OCc3ccccc3CO2)c1	none
COc1ccc(-c2cc(N)n(S(=O)(=O)c3ccc(F)cc3)n2)cc1OC	L major viab 51
COc1cc(NS(=O)(=O)c2ccc(C)cc2)c2ncccc2c1	L major viab 99, HSF1 inh -81, T cruzi repl 78
COc1ccc(/C(O)=C2/C(=O)C(=O)N(c3ncccn3)C2c2ccc(F)cc2)cc1 (centres undefined)	none (no result: L major viab, Hsp70 activator)
Cc1onc(-c2ccccc2Cl)c1C(=O)OCC(=O)c1c(N)n(C)c(=O)n(C)c1=O	none
O=C(Nc1nc(-c2cc(Cl)sc2Cl)cs1)c1ccc(Br)s1	none
COC(=O)c1ccc(NC(=O)C2CCCN2S(=O)(=O)c2ccc(OC)cc2)cc1 (centres undefined)	L major viab 57.6
CCOC(=O)c1ccc(NC(=S)N(CCN2CCCCCC2)Cc2ccco2)cc1	L major viab 95
CN1CCN(C2=C(NS(=O)(=O)c3ccccc3)C(=O)c3ccccc3C2=O)CC1	none (no result: L major viab, Hsp70 activator)
O=C(NCc1cccc(F)c1)c1ccc(N2C(=O)Cn3c(cc4sccc43)C2=O)cc1	L major viab 61
COc1ccccc1/C=C1\CCC(C2CCCC2)C1=O (centres undefined)	none (no result: L major viab, Hsp70 activator)
CC(=O)c1cc(-c2nc3ccccc3n2C)n(C)c1	none
CC(=O)Nc1cc(C(=O)NCc2ccco2)ccc1Sc1ccc(Cl)cc1	L major viab 92
CC(C)C1C(C#N)=C(N)Oc2n[nH]c(-c3cccs3)c21 (centres undefined)	none
O=C(CSc1ccc2nnc(-c3ccccn3)n2n1)Nc1cccc(F)c1	none (no result: L major viab, Hsp70 activator)
CCC(CO)NCc1ccc(-c2ccccc2)cc1 (centres undefined)	L major viab 88.6
COc1ccc(C2CC(c3ccccc3Cl)Nc3ncnn32)cc1OC (centres undefined)	L major viab 76
CCCn1c(C)cc(C(=O)CSc2nc3ccccc3c(=O)n2Cc2ccco2)c1C	L major viab 89
Cc1ccnc(NC(=O)COc2ccc3c(c2)CCC3)c1	none (no result: L major viab, Hsp70 activator)
Cc1cc(C)n(S(=O)(=O)c2cc(C(=O)O)c(Cl)cc2Cl)n1	none
Cc1ccc(CNC(=O)CN(C2CCCCC2)S(C)(=O)=O)cc1	none
CSCc1ccc(C(=O)NCc2ccc(C)cc2)cc1	none
O=C(Nc1ccc(Nc2ccccc2)cc1)c1ccccc1	none (no result: L major viab, Hsp70 activator)
Cc1cccc(N2CCC(N3CCN(C4CCCCC4)C(CCO)C3)CC2)c1C (centres undefined)	L major viab 88
Cc1ccc(CNC(=O)Nc2cccs2)cc1	HSF-1 act 73
O=C(C1=C[C@@H]2[C@H]3C(=O)N(c4ccccc4)C(=O)[C@H]3[C@@H](C(=O)c3ccc(Cl)cc3)N2C=C1)c1ccccc1	none
O=C(COc1ccc(F)cc1)Nc1cc(S(=O)(=O)N2CCCCC2)ccc1N1CCCCC1	T cruzi repl 55.0 (no result: L major viab, Hsp70 activator)
COc1ccc(C(=O)C2CCN(C(=S)Nc3ccc(F)cc3)CC2)cc1	none
CC(OC(=O)Cc1c[nH]c2ccccc12)C(=O)Nc1ccccc1[N+](=O)[O-] (centres undefined)	none (no result: L major viab, Hsp70 activator)
CCOC(=O)c1[nH]c2ccccc2c1NC(=O)c1ccc(S(=O)(=O)N2CCCCC2)cc1	none
CCOc1cc(/C=C2\SC(=S)N(N3CCOCC3)C2=O)ccc1O	none (no result: L major viab, Hsp70 activator)
Clc1ccc(-n2cc(COCc3ccccc3)nn2)cc1	HSF-1 act 61
O=C(COc1ccc([N+](=O)[O-])cc1Cl)NCCc1ccccc1	none
COc1ccc(-c2nnc(SC(C)C(=O)Nc3cccc(Cl)c3)o2)cc1 (centres undefined)	HSF-1 act 109
O=C(Nc1cccc(Cl)c1)N1CCCC1	L major viab 100
Cc1ccccc1NC(=S)N1CCN(Cc2ccccc2)CC1	none
c1ccc(SCCN2CCN(c3ccccc3)CC2)cc1	none (no result: L major viab, Hsp70 activator)
CC1=NN(c2ccccc2)C(=O)/C1=C/N(C)C	none (no result: L major viab, Hsp70 activator)
CCc1ccc(OCCCCN(C)Cc2ccccc2)cc1	T cruzi repl 55 (no result: L major viab, Hsp70 activator)
COc1ccc(NS(=O)(=O)c2ccc(N3CCCC3)c(NC(=S)Nc3cccc(C)c3C)c2)cc1	L major viab 57.9
c1cnn(Cc2cnc(N3CCOCC3)s2)c1	none
CCOC(=O)c1csc(NC(=O)CC2CCCC2)n1	none
O=C(CCC(=O)N(CC(=O)NC1CCCCC1)Cc1cccs1)Nc1nccs1	none (no result: L major viab, Hsp70 activator)
Cc1ccc(N(Cc2ccccc2)C(=O)c2cc(S(=O)(=O)N3CCOCC3)ccc2C)cc1	none (no result: L major viab, Hsp70 activator)
COC(=O)c1ccc(CN2CCCC(CO)(Cc3ccccc3F)C2)cc1 (centres undefined)	none (no result: L major viab, Hsp70 activator)
O=C(/C=C/c1ccco1)Nc1cccc(NC(=O)/C=C/c2ccco2)n1	L major viab 64, HSF-1 act 81
COc1cccc(-c2ccc(=O)n(CC(=O)Nc3ccc(S(=O)(=O)NCC(C)C)cc3)n2)c1	none

Bioassay records deposited in PubChem BioAssay by several laboratories.
